The source made the active and inactive calls. The rule behind the calls is not given here.
Tests used:
[1] = Cytotoxicity against human ME180 cells assessed as inhibition of cell viability after 48 hrs by MTT assay; assay type: functional, cell-based; settings: ME-180, 48 h
How it was run: (§1)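 Cells were counted by trypan blue exclusion, seeded at 1x10^4 cells per well, and exposed to a series of compound concentrations for 48 h at 37 °C in DMEM with 10% FBS. The medium was replaced with serum-free medium plus MTT (5 mg/ml reagent) for 4 h at 37 °C. Formazan was dissolved in DMSO for 10 min and A570 was read. IC50 came from a plot of % viability versus control against concentration.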

MCF7 [2] = test: Cytotoxicity against human MCF7 cells assessed as inhibition of cell viability after 48 hrs by MTT assay; assay type: functional, cell-based; settings: MCF7, 48 h; how it was run: as §1
HeLa = test: Cytotoxicity against human HeLa cells assessed as inhibition of cell viability after 48 hrs by MTT assay; assay type: functional, cell-based; how it was run: as §1
MDA-MB-453 [3] = test: Cytotoxicity against human MDA-MB-453 cells assessed as inhibition of cell viability after 48 hrs by MTT assay; assay type: functional, cell-based; settings: MDA-MB-453, 48 h; how it was run: as §1
MDA-MB-231 [4] = test: Cytotoxicity against human MDA-MB-231 cells assessed as inhibition of cell viability after 48 hrs by MTT assay; assay type: functional, cell-based; settings: MDA-MB-231, 48 h; how it was run: as §1
PC-3 [5] = test: Cytotoxicity against human PC3 cells assessed as inhibition of cell viability after 48 hrs by MTT assay; assay type: functional, cell-based; settings: PC-3, 48 h; how it was run: as §1
HT-29 = test: Cytotoxicity against human HT-29 cells assessed as inhibition of cell viability after 48 hrs by MTT assay; assay type: functional, cell-based; settings: HT-29, 48 h; how it was run: as §1
[6] = Retardation factor of the compound using hexane/ethyl acetate at ratio of 19:1 as solvent system; assay type: physicochemical
[7] = Retardation factor of the compound using hexane/ethyl acetate at ratio of 3:1 as solvent system; assay type: physicochemical
PC-3 [8] = test: Cell cycle arrest in human PC3 cells assessed as increase in accumulation at G2/M phase at 3 to 6 uM after 48 hrs by flow cytometry relative to control; assay type: functional
How it was run: (§2)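 Cells were plated at […] per well in six-well plates and treated for 48 h. They were harvested by trypsinization, washed twice in PBS, and fixed in 70% ice-cold ethanol at −20 °C for 3 h. Cells were then incubated with propidium iodide cell-cycle reagent at 37 °C for 30 min, and DNA content was measured by flow cytometry. PC-3 assays were run in duplicate.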

PC-3 [9] = test: Induction of morphological changes in human PC3 cells assessed as early apoptosis by measuring condensed chromatin, cell membrane blebbing, destructive fragmentation of nuclei at 3 uM after 48 hrs by acridine orange/ethidium bromide staining based fluorescence microscopy; assay type: functional
How it was run: (§3)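 Cells were seeded at 1×10^6 per well in 6-well plates and treated for 48 h. After a PBS wash they were stained with a 1:1 acridine orange/ethidium bromide mix for 5 min in the dark, washed again, and imaged by inverted fluorescence microscopy at 200X. Two thousand cells were counted and scored as viable, early apoptotic, late apoptotic or necrotic, expressed as %.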

PC-3 [10] = test: Induction of morphological changes in human PC3 cells assessed as late apoptosis/necrosis at 6 uM after 48 hrs by acridine orange/ethidium bromide staining based fluorescence microscopy; assay type: functional, cell-based; how it was run: as §3
PC-3 [11] = test: Cell cycle arrest in human PC3 cells assessed as accumulation at G0/G1 phase at 3 uM after 48 hrs by flow cytometry (reference value: 55%); assay type: functional; how it was run: as §2
PC-3 [12] = test: Cell cycle arrest in human PC3 cells assessed as accumulation at S phase at 3 uM after 48 hrs by flow cytometry (reference value: 15.8%); assay type: functional; how it was run: as §2
PC-3 [13] = test: Cell cycle arrest in human PC3 cells assessed as accumulation at G2/M phase at 3 uM after 48 hrs by flow cytometry (reference value: 20.9%); assay type: functional; how it was run: as §2
PC-3 [14] = test: Cell cycle arrest in human PC3 cells assessed as accumulation at G0/G1 phase at 6 uM after 48 hrs by flow cytometry (reference value: 55%); assay type: functional; how it was run: as §2
PC-3 [15] = test: Cell cycle arrest in human PC3 cells assessed as accumulation at S phase at 6 uM after 48 hrs by flow cytometry (reference value: 15.8%); assay type: functional; how it was run: as §2
PC-3 [16] = test: Cell cycle arrest in human PC3 cells assessed as accumulation at G2/M phase at 6 uM after 48 hrs by flow cytometry (reference value: 20.9%); assay type: functional; how it was run: as §2
[17] = Retardation factor of the compound using hexane/ethyl acetate at ratio of 1.8:1 as solvent system; assay type: physicochemical
PC-3 [18] = test: Ratio of etoposide IC50 to compound IC50 for human PC3 cells; assay type: functional
MDA-MB-453 [19] = test: Induction of morphological changes in human MDA-MB-453 cells assessed as early apoptosis by measuring condensed chromatin, cell membrane blebbing, destructive fragmentation of nuclei at 5 uM after 48 hrs by acridine orange/ethidium bromide staining based fluorescence microscopy; assay type: functional; how it was run: as §3
MDA-MB-453 [20] = test: Induction of morphological changes in human MDA-MB-453 cells assessed as late apoptosis/necrosis at 10 uM after 48 hrs by acridine orange/ethidium bromide staining based fluorescence microscopy; assay type: functional, cell-based; how it was run: as §3
MDA-MB-453 [21] = test: Cell cycle arrest in human MDA-MB-453 cells assessed as accumulation at G0/G1 phase at 5 uM after 48 hrs by flow cytometry (reference value: 62.6%); assay type: functional; how it was run: as §2
MDA-MB-453 [22] = test: Cell cycle arrest in human MDA-MB-453 cells assessed as accumulation at S phase at 5 uM after 48 hrs by flow cytometry (reference value: 5.9%); assay type: functional; how it was run: as §2
MDA-MB-453 [23] = test: Cell cycle arrest in human MDA-MB-453 cells assessed as accumulation at G2/M phase at 5 uM after 48 hrs by flow cytometry (reference value: 23.5%); assay type: functional; how it was run: as §2
MDA-MB-453 [24] = test: Cell cycle arrest in human MDA-MB-453 cells assessed as accumulation at G0/G1 phase at 10 uM after 48 hrs by flow cytometry (reference value: 62.6%); assay type: functional; how it was run: as §2
MDA-MB-453 [25] = test: Cell cycle arrest in human MDA-MB-453 cells assessed as accumulation at S phase at 10 uM after 48 hrs by flow cytometry (reference value: 5.9%); assay type: functional; how it was run: as §2
MDA-MB-453 [26] = test: Cell cycle arrest in human MDA-MB-453 cells assessed as accumulation at G2/M phase at 10 uM after 48 hrs by flow cytometry (reference value: 23.5%); assay type: functional; how it was run: as §2
MDA-MB-453 [27] = test: Cell cycle arrest in human MDA-MB-453 cells assessed as increase in accumulation at S phase after 48 hrs by flow cytometry; assay type: functional, cell-based; how it was run: as §2
MDA-MB-453 [28] = test: Cell cycle arrest in human MDA-MB-453 cells assessed as increase in accumulation at G2/M phase after 48 hrs by flow cytometry; assay type: functional, cell-based; how it was run: as §2
MCF7 [29] = test: Ratio of etoposide IC50 to compound IC50 for human MCF7 cells; assay type: functional
MDA-MB-453 [30] = test: Ratio of etoposide IC50 to compound IC50 for human MDA-MB-453 cells; assay type: functional
MDA-MB-231 [31] = test: Ratio of etoposide IC50 to compound IC50 for human MDA-MB-231 cells; assay type: functional

SMILES | IC50 [1] [µM] | IC50 (MCF7 [2]) [µM] | IC50 (HeLa) [µM] | IC50 (MDA-MB-453 [3]) [µM] | IC50 (MDA-MB-231 [4]) [µM] | IC50 (PC-3 [5]) [µM] | IC50 (HT-29) [µM] | other results
C=CCc1ccc2c(c1O)C(=O)C=CC2=O | 82.9 | 58.2 | > 100 | 53.7 | > 100 | 92.9 | > 100 | Rf [6]: 0.39
Cc1cc2ccc3c(c2o1)C(=O)C=CC3=O | 15 | 24.3 | 51.2 | 25.2 | 38.9 | 18.2 | 57.9 | Rf [7]: 0.42
C=CCOc1cccc2c1C(=O)C=CC2=O | > 100 | 24 | > 100 | 37.8 | > 100 | 22.3 | 32.3 | 
COc1cc([C@@H]2c3cc4c(cc3[C@@H](O[C@@H]3O[C@@H]5CO[C@@H](C)O[C@H]5[C@H](O)[C@H]3O)[C@H]3COC(=O)[C@H]23)OCO4)cc(OC)c1O [ETOPOSIDE] | 8.9 |  | 4.71 | 12.5 |  |  |  | 
O=C1C=CC(=O)c2c(O)cccc21 [JUGLONE] | 65.4 | 16.5 | 93.7 | 27.5 | 75.8 | 88.7 | > 100 | 
CC1=CC(=O)c2c(ccc3cc(C)oc23)C1=O | 44.1 | 28.8 | 55.2 | 32.6 | 44 | 31.1 | 60.1 | Rf [7]: 0.43
O=C1C=CC(=O)c2c1ccc1c2OCC=C1 | 45.5 | 23.2 | 59.6 | 37.2 | 45.6 | 5.7 | 27.8 | fold change (FC) (PC-3 [8]): 1.6; Activity (PC-3 [9]): Active; Activity (PC-3 [10]): Active; Activity (PC-3 [11]): 45.3%; Activity (PC-3 [12]): 15.4%; Activity (PC-3 [13]): 30.8%; Activity (PC-3 [14]): 46.7%; Activity (PC-3 [15]): 12.3%; Activity (PC-3 [16]): 32%; Rf [17]: 0.38; Ratio IC50 (PC-3 [18]): 2.5
CC1=CC(=O)c2c(ccc3c2OC(CI)C3)C1=O (stereo unspecified) | 31.2 | 33.8 | 16.2 | 21.6 | 33.2 | 26.8 | 48.4 | Rf [17]: 0.38
O=C1C=CC(=O)c2c1ccc1c2OC(CI)C1 (stereo unspecified) | 9.4 | 13.4 | 27.4 | 20.8 | 29.2 | 12.7 | 31.3 | Rf [17]: 0.48
C=CCOc1cccc2c1C(=O)C=C(C)C2=O | 46.7 | 14.7 | 78 | 29.3 | 36.1 | 34.2 | 33.7 | Rf [7]: 0.45
CC1=CC(=O)c2c(O)cccc2C1=O [PLUMBAGIN] | 43.4 | 12.2 | 59 | 34.6 | 51.1 | 17.2 | 26.2 | 
COc1cccc2c1C(=O)c1c(O)c3c(c(O)c1C2=O)C[C@@](O)(C(=O)CO)C[C@@H]3O[C@H]1C[C@H](N)[C@H](O)[C@H](C)O1 [DOXORUBICIN] | 0.39 |  |  |  |  |  |  | 
CC1=CC(=O)c2c(ccc3c2OCC=C3)C1=O | 25.9 | 11.7 | > 100 | 10.9 | 18.3 | 24.5 | 34.6 | Activity (MDA-MB-453 [19]): Active; Activity (MDA-MB-453 [20]): Active; Activity (MDA-MB-453 [21]): 45%; Activity (MDA-MB-453 [22]): 12.6%; Activity (MDA-MB-453 [23]): 31.3%; Activity (MDA-MB-453 [24]): 10.5%; Activity (MDA-MB-453 [25]): 21.5%; Activity (MDA-MB-453 [26]): 55.9%; Activity (MDA-MB-453 [27]): Dose-dependent effect; Activity (MDA-MB-453 [28]): Dose-dependent effect; Rf [17]: 0.39; Ratio IC50 (MCF7 [29]): 2; Ratio IC50 (MDA-MB-453 [30]): 1.1; Ratio IC50 (MDA-MB-231 [31]): 1.3
C=CCc1ccc2c(c1O)C(=O)C=C(C)C2=O | 60.8 | 11.6 | 60.8 | 39 | 62.9 | 16.8 | 63 | Rf [6]: 0.35; Ratio (MCF7 [29]): 2

Reference: ChEMBL document CHEMBL3286259, “Synthesis and anticancer activity of some novel 5,6-fused hybrids of juglone based 1,4-naphthoquinones” (Eur J Med Chem, 2014)
